Data on five compounds can be found in PMC3880595 (Journal of medicinal chemistry, 2013).

Read-outs that look alike come from different tables or passages of the source. Positions of bridges follow the written chain, without caps; N, C: chain ends. Non-standard residues stand in square brackets, D forms with d. Residues, ends and D or L forms follow the SMILES beside them. Nle = CCCC[C@H](N)C(=O)O

The target in data set [1] is T1, MC1 receptor (Mus musculus, UniProt Q01727). Briefly: In vitro competitive binding assay against ^125I-. On the set-up: species or system murine. An outline of the steps: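 B16/F1 cells seeded at 2.5 × 10^5/well, grown overnight at 37 °C, then washed with binding medium (MEM, 25 mM HEPES pH 7.4, 0.2% BSA, 0.3 mM 1,10-phenanthroline). Incubated 2 h at 25 °C with ~30,000 cpm 125I-(Tyr2)-NDP-MSH plus test peptide at 10^-13 to 10^-6 M. Rinsed twice with ice-cold 0.2% BSA/0.01 M PBS (pH 7.4), lysed 5 min in 1 M NaOH, gamma-counted. Run in triplicate.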
T1 sequence (Q01727 whole entry): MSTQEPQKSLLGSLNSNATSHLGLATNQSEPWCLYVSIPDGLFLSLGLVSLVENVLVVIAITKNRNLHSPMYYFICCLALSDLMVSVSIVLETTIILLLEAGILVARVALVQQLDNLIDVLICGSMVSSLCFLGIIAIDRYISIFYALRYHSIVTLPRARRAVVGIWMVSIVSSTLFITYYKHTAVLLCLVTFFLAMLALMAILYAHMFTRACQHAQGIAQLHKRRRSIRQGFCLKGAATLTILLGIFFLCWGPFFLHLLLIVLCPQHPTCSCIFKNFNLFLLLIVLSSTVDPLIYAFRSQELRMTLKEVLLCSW

The nature of data set [2]: RP-HPLC capacity factor. The format is physicochemical. Particulars: chromatographic, Grace Vydac C-18, 20-min gradient of 16-26% acetonitrile in 20 mM HCl, 1 mL/min.
The target in data set [3] is T1, MC1 receptor. Conditions: read-out: MC1 receptor binding affinity; B16/F1 cells; cited from earlier work.

In turn, `CC(C)[C@H](NC(=O)[C@@H]1CCCN1C(=O)[C@H](CCCNC(=N)N)NC(=O)[C@H](CS)NC(=O)[C@H](Cc1c[nH]c2ccccc12)NC(=O)[C@H](CCCNC(=N)N)NC(=O)[C@@H](Cc1ccccc1)NC(=O)[C@H](Cc1c[nH]cn1)NC(=O)[C@H](CCC(=O)O)NC(=O)[C@H](CS)NC(=O)[C@H](CS)NC(=O)[C@H](CCCCN)NC(=O)[C@@H]1CC(=O)N[C@@H](CCCNC(=N)N)C(=O)N[C@@H](Cc2ccccc2)C(=O)N[C@@H](CC(=O)O)C(=O)N[C@H](Cc2ccc(O)cc2)C(=O)N1)C(N)=O` [RFD-Lys-(Arg^11)CCMSH] (RFD[dY]DKCCEH[dF]RWCRPV-NH2; lactam N-5) came in with an IC50 in data set [1] of 0.82 ± 0.06 nM. Moreover, the “Capacity factor (k')” value in data set [2] turned out to be 3.77. Compound `CCCC[C@@H]1NC(=O)[C@H](CCCNC(=N)N)NC(=O)C[C@@H](C(=O)N[C@@H](CCCCN)C(=O)N[C@@H](CS)C(=O)N[C@@H](CS)C(=O)N[C@@H](CCC(=O)O)C(=O)N[C@@H](Cc2c[nH]cn2)C(=O)N[C@H](Cc2ccccc2)C(=O)N[C@@H](CCCNC(=N)N)C(=O)N[C@@H](Cc2c[nH]c3ccccc23)C(=O)N[C@@H](CS)C(=O)N[C@@H](CCCNC(=N)N)C(=O)N2CCC[C@H]2C(=O)N[C@H](C(N)=O)C(C)C)NC(=O)[C@@H](Cc2ccc(O)cc2)NC(=O)[C@H](CC(=O)O)NC1=O` [RNleD-Lys-(Arg^11)CCMSH] (R[Nle]D[dY]DKCCEH[dF]RWCRPV-NH2; lactam N-5) had an IC50 in data set [1] of 2.99 ± 0.26 nM. Also, in data set [2], the “Capacity factor (k')” value was 4.36. The corresponding values for `CC(C)[C@H](NC(=O)[C@@H]1CCCN1C(=O)[C@H](CCCNC(=N)N)NC(=O)[C@H](CS)NC(=O)[C@H](Cc1c[nH]c2ccccc12)NC(=O)[C@H](CCCNC(=N)N)NC(=O)[C@@H](Cc1ccccc1)NC(=O)[C@H](Cc1c[nH]cn1)NC(=O)[C@H](CCC(=O)O)NC(=O)[C@H](CS)NC(=O)[C@H](CS)NC(=O)[C@H](CCCCN)NC(=O)[C@@H]1CC(=O)N[C@@H](CCCNC(=N)N)C(=O)N[C@@H](CO)C(=O)N[C@@H](CC(=O)O)C(=O)N[C@H](Cc2ccc(O)cc2)C(=O)N1)C(N)=O` [RSD-Lys-(Arg^11)CCMSH, c[Arg-Ser-Asp-DTyr-Asp]-Lys-Cys-Cys-Glu-His-DPhe-Arg-Trp-Cys-Arg-Pro-Val-NH2] (RSD[dY]DKCCEH[dF]RWCRPV-NH2; lactam N-5) are 1.3 ± 0.36 nM and 2.19. `CC(C)[C@H](NC(=O)[C@@H]1CCCN1C(=O)[C@H](CCCNC(=N)N)NC(=O)[C@H](CS)NC(=O)[C@H](Cc1c[nH]c2ccccc12)NC(=O)[C@H](CCCNC(=N)N)NC(=O)[C@@H](Cc1ccccc1)NC(=O)[C@H](Cc1c[nH]cn1)NC(=O)[C@H](CCC(=O)O)NC(=O)[C@H](CS)NC(=O)[C@H](CS)NC(=O)[C@H](CCCCN)NC(=O)[C@@H]1CC(=O)N[C@@H](CCCNC(=N)N)C(=O)N[C@H](Cc2ccccc2)C(=O)N[C@@H](CC(=O)O)C(=O)N[C@H](Cc2ccc(O)cc2)C(=O)N1)C(N)=O` [RfD-Lys-(Arg^11)CCMSH] (R[dF]D[dY]DKCCEH[dF]RWCRPV-NH2; lactam N-5) returned an IC50 in data set [1] of 1.35 ± 0.08 nM. For “RGD-Lys-(Arg^11)CCMSH: cyclic RGD motif {Arg-Gly-Asp-DTyr-Asp} attached to [Cys^3,4,10, D-Phe^7, Arg^11]α-MSH3-13 peptide via a lysine linker (RGDYDKCCEHFRWCRPV; lactam cycle c[Arg1-Gly-Asp-dTyr-Asp5]; (Arg1 alpha-amine to Asp5 side-chain carboxyl); D-Tyr4; D-Phe11; C-terminal amide; Lys6 linker)”, in data set [3], the IC50 was 2.1 nM.
